From ChEMBL document CHEMBL2396651, “Improving the biological activity of the antimicrobial peptide anoplin by membrane anchoring through a lipophilic amino acid derivative” (Bioorg Med Chem Lett, 2013)
In brackets after ≈: the same amount, converted by molar mass. Numbered stars: 1 amine (or outer) side, 2 acyl side, 3 side chain; on linkers, the order of the positions; unused ones are H or OH. Square brackets hold non-standard residues; d marks the D form. Peptide text beside a SMILES is read from it. * marks the point of attachment. X1 = CCCCCCCCC[C@H](N[*:1])C(=O)[*:2]; Decanoyl = CCCCCCCCCC(=O)*

How the values were obtained:
[1] = Hemolytic activity in sheep erythrocytes after 1 hr; assay type: ADME, cell-based; details: Ovis aries, Erythrocyte
In short: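 Red blood cells were exposed to the peptides, and hemoglobin leakage was the read-out.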

[2] = Therapeutic index, ratio of EC50 for hemolysis of sheep erythrocytes to MIC for Staphylococcus aureus ATCC […]; details: read-out: TI
In short: (§1)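 Computed as the hemolytic EC50 divided by the MIC against the named strain, both in the same mass-per-volume units. Both inputs come from this paper's hemoglobin-leakage and growth-inhibition assays.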

[3] = Induction of membrane lysis in DOPC large unilamellar vesicles model assessed as release of carboxyfluorescein at 50 ug/mL by fluorescence spectroscopic analysis relative to control; assay type: physicochemical
[4] = Therapeutic index, ratio of EC50 for hemolysis of sheep erythrocytes to MIC for Escherichia coli ATCC 8739; details: read-out: TI; in short: as §1
[5] = Induction of membrane lysis in DOPC/DOPG large unilamellar vesicles model assessed as release of carboxyfluorescein at 50 ug/mL by fluorescence spectroscopic analysis relative to control; assay type: physicochemical
Staphylococcus aureus = test: Antibacterial activity against Staphylococcus aureus ATCC […] assessed as growth inhibition after 24 hrs by broth microdilution method; assay type: functional
Escherichia coli = test: Antibacterial activity against Escherichia coli ATCC 8739 assessed as growth inhibition after 24 hrs by broth microdilution method; assay type: functional; details: ATCC 8739, 24 h

Molecule	Activity [3] [%]	Activity [5] [%]	MIC (Staphylococcus aureus) [µg/mL]	MIC (Escherichia coli) [µg/mL]	EC50 [1] [µg/mL]	selectivity ratio [2]	selectivity ratio [4]
CCCCCCCCCC(=O)NCC(=O)N[C@@H](CC(C)C)C(=O)N[C@@H](CC(C)C)C(=O)N[C@@H](CCCCN)C(=O)N[C@@H](CCCNC(=N)N)C(=O)N[C@H](C(=O)N[C@@H](CCCCN)C(=O)N[C@H](C(=O)N[C@@H](CC(C)C)C(=O)N[C@@H](CC(C)C)C(N)=O)[C@@H](C)O)[C@@H](C)CC (Decanoyl-GLLKRIKTLL-NH2)	62	100	2.5 (≈ 1.91 µM)	2.5 (≈ 1.91 µM)	5 (≈ 3.82 µM)	2	2
H-GLLKRIKTLL-NH2 [ANOPLIN]	41	35	20.6	41	> 500	> 24.3	> 12.2

Second part, led by results:

Activity [3] [%]	Activity [5] [%]	MIC (Staphylococcus aureus) [µg/mL]	MIC (Escherichia coli) [µg/mL]	Molecule	EC50 [1] [µg/mL]	selectivity ratio [2]	selectivity ratio [4]
48	48	2.5 (≈ 2.04 µM)	10.3 (≈ 8.42 µM)	CCCCCCCCC[C@H](NC(=O)[C@H](CC(C)C)NC(=O)[C@@H](NC(=O)[C@H](CCCCN)NC(=O)[C@@H](NC(=O)[C@H](CCCNC(=N)N)NC(=O)[C@H](CCCCN)NC(=O)[C@H](CC(C)C)NC(=O)[C@H](CC(C)C)NC(=O)CN)[C@@H](C)CC)[C@@H](C)O)C(N)=O (H-GLLKRIKTL[X1]-NH2)	77 (≈ 62.9 µM)	30.8	3.7
45	48	2.5 (≈ 2.04 µM)	10.3 (≈ 8.42 µM)	CCCCCCCCC[C@H](NC(=O)[C@H](CCCNC(=N)N)NC(=O)[C@H](CCCCN)NC(=O)[C@H](CC(C)C)NC(=O)[C@H](CC(C)C)NC(=O)CN)C(=O)N[C@@H](CCCCN)C(=O)N[C@H](C(=O)N[C@@H](CC(C)C)C(=O)N[C@@H](CC(C)C)C(N)=O)[C@@H](C)O (H-GLLKR[X1]KTLL-NH2)	39 (≈ 31.9 µM)	15.6	1.9
47	48	2.5 (≈ 2.04 µM)	5.2 (≈ 4.25 µM)	CCCCCCCCC[C@H](NC(=O)CN)C(=O)N[C@@H](CC(C)C)C(=O)N[C@@H](CCCCN)C(=O)N[C@@H](CCCNC(=N)N)C(=O)N[C@H](C(=O)N[C@@H](CCCCN)C(=O)N[C@H](C(=O)N[C@@H](CC(C)C)C(=O)N[C@@H](CC(C)C)C(N)=O)[C@@H](C)O)[C@@H](C)CC (H-G[X1]LKRIKTLL-NH2)	108 (≈ 88.3 µM)	43.2	10.5
